proCasp3 act: activates human procaspase-3; 330,000 compounds, 0.11% hits; P42574; recombinant procaspase-3 D3A, Ac-DEVD-pNA absorbance 405 nm; activation, % at 8.5 µM; AID 463141;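 active = activation above the mean of all tested compounds plus 3 SD, cut at about 21% in these data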;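 also: 0% = DMSO alone and 100% = DMSO wells spiked with extra 5 µM PC-3 D3A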
Target sequence (P42574 whole entry D9A/D28A/D175A): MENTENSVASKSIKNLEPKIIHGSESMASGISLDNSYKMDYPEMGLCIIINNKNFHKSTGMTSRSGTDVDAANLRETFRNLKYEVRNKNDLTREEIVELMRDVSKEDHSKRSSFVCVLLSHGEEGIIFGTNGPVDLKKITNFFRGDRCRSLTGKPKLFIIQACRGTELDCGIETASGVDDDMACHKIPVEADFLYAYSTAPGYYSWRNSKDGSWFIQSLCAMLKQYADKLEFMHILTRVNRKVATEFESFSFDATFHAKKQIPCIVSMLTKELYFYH
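Evaluation: percent activation relative to control range; Material: Procaspase-3 D3A mutant, all three cleavage aspartates alanine; Compound: single dose, 8.5 µM nominal compound, 0.8% DMSO; Replication: one well per compound; Signal: absorbance at 405 nm, 0 and 120 min; Schedule: 1 h preincubation plus 2 h reaction at 25 °C.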
MsrA act: activators of bovine methionine sulfoxide reductase A; purified bovine MsrA, absorbance read-out; activation, % at 10.6 µM; 360,000 compounds, 0.3% hits; AID 602163; in the data active = activation above about 7.5%;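 also: 0% = vehicle and 100% = reference activator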
proCasp7 act: activates human procaspase-7, counter-screen for procaspase-3 activators; P55210; recombinant procaspase-7, Ac-DEVD-pNA absorbance 405 nm; D23A/D198A/D206A triple mutant, cannot self-cleave; scale: DMSO 0, 5 µM enzyme 100; activation, % at 8.5 µM; 330,000 compounds, 0.093% hits; AID 463210;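 active = percent activation above the screen-wide mean plus 3 SD, cut at about 25% in these data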
Target sequence (P55210 whole entry D23A/D198A/D206A): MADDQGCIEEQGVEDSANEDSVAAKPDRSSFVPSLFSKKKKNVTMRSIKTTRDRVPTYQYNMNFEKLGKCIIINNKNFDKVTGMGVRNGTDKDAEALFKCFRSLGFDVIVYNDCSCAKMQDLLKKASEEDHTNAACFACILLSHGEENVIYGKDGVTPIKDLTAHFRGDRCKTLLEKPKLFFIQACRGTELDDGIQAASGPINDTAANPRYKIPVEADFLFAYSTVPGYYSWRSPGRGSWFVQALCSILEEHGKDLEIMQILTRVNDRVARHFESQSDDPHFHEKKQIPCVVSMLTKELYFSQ
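Detection: p-Nitroaniline absorbance at 405 nm, read at 0 and 120 min; system: Uncleavable procaspase-7 mutant enzyme; evaluation: % activation from two-timepoint absorbance difference, scaled to controls; times: 1 h enzyme–compound preincubation and 2 h substrate reaction, both 25 °C; buffer or medium: Zinc-free HEPES pH 7.4 with 300 mM NaCl, 0.01% Triton X-100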
MsrA inhibitor: inhibits bovine methionine sulfoxide reductase A; purified bovine MsrA, absorbance read-out; inhibition, % at 15.5 µM; 360,000 compounds, 0.75% hits; AID 651718; in the data active = inhibition above about 4.5%;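 also: 0% = vehicle wells with enzyme and 100% = reference inhibitor wells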
* hit, by the source's call; . = not tested or not shown. Only some compounds are listed: those with a hit (about 1.2% of all), similar ones and a draw of the others.

SMILES	proCasp3 act	MsrA act	proCasp7 act	MsrA inhibitor
COc1ccc(-c2nc3ncccc3o2)cc1NC(=O)c1ccco1	5	-4	-3	4.6*
Cc1ccc(C)c(/C(O)=C2\C(=O)C(=O)N(Cc3cccnc3)C2c2cccnc2)c1 (stereo not given)	-2	-5	-4	4.8*
Cc1ccc2cc3cc(C(=O)NCCN4CCOCC4)oc3nc2c1	5	-18	2	4
COC(=O)Cc1nnn2c1[C@@H](C)[C@@H](c1ccccc1Br)OC[C@H](C)C2	.	.	.	-1
Cc1ccc(NC(=S)Nc2ccc(-c3nnc4n3CCCCC4)cc2)cc1C	.	.	.	-1
CC(=O)C1=C(C)N(Cc2ccc(Br)cc2)C(=S)NC1c1cccc(F)c1 (stereo not given)	.	.	.	0
Cc1ccc(C(=O)N/C(=C\c2ccc3c(c2)OCO3)C(=O)Nc2ccc(C(=O)O)cc2)cc1	7	-7	8	4.6*
O=C(Oc1cc2oc(=O)cc(-c3ccccc3)c2cc1Cl)C1CCCCC1	1	-2	5	18*
S=C1Nc2ccccc2CS1	.	-7	.	2
CNC(=O)c1ccc(Nc2nc(-c3ccccc3)nc3ccccc23)cc1	-7	-4	-1	2
O=C1OCCN1C(=O)[C@H]1[C@H](c2ccc([N+](=O)[O-])cc2)C(c2ccc(F)cc2)=NN1c1ccc(Br)cc1	6	-12	-12	4.7*
CCOC(=O)c1ccc(NC(=O)/C=C/c2cccs2)cc1	2	-8	2	3
O=C1/C(=C/c2cccnc2)N=C2CCCCCN12	1	-4	6	4.6*
O=[N+]([O-])c1ccc(NCCNS(=O)(=O)c2ccccc2)c(C(F)(F)F)c1	-3	-3	2	5.1*
O=C(Oc1ccccc1)n1c(=S)oc2ccccc21	-2	3	2	0
CCOc1ccccc1-c1cc(C(=O)N/N=C/c2ccc3c(c2)OCO3)c2ccccc2n1	.	-3	.	-1
CC(=O)Nc1nc2nc(-c3ccccc3)cc(-c3ccccc3)n2n1	-2	-13	1	3
COC(=O)c1sc(=S)n(-c2ccccc2OC)c1N	8	-1	1	2
Cc1cc(N2CCN(C(=O)OC(C)(C)C)C[C@H]2C)ccc1N1CCS(=O)(=O)CC1	.	.	.	0
COc1ccc(NC(=O)/C=C/c2ccc3c(c2)OCO3)cc1	5	-5	0	4
COC(=O)c1cccc(S(=O)(=O)N2CCC(c3nc4ccccc4o3)CC2)c1	5	-9	-11	-1
CCOC(=O)C1=Nc2cccc3c(O)ccc1c23	.	.	.	1
N#C/C(=C(/O)c1ccc2c(c1)OCO2)c1nc2cc(C(F)(F)F)ccc2s1	6	-3	-1	1
COc1cccc(NC(=O)/C=C/c2ccco2)c1	-5	-3	-3	4.6*
Cc1cc(-n2c(C)cc(C(=O)CSc3ccccn3)c2C)no1	-9	-3	-24	2
SMILES	proCasp3 act	MsrA act	proCasp7 act	MsrA inhibitor
C[C@H](CO)N1C[C@H](C)[C@@H](CN(C)S(=O)(=O)c2ccccc2)Oc2ccc(NC(=O)CCN3CCOCC3)cc2C1=O	-1	-8	-6	0
CN(Cc1ccccc1)C1=CC(=[N+]2CCCCC2)CC(C)(C)C1	4	-18	-1	4.7*
CCOC(=O)C1=C(C(=O)OCC)C2N(Cc3ccccc3)c3ccccc3[C@@]23C[C@@H](C(=O)OC)N(S(=O)(=O)c2ccc(C(F)(F)F)cc2)C3=N1 (stereo not given in full)	.	.	.	0
COc1ccccc1N1CCN(C(=O)/C=C/c2c(Cl)nc3ccccn23)CC1	6	-14	1	4.6*
CC(=O)N1CCN(c2ccc([N+](=O)[O-])cc2C#N)CC1	-22	2	-26	4.6*
O=C(N[C@H](C(=O)N1CCC[C@H]1C(=O)NCCc1ccccc1Cl)c1ccccc1)C1CCCC1	.	.	.	2
Cc1ncc(CO)c(/C=N/NC(=O)c2cc3c(s2)CCCC3)c1O	31*	-4	26*	1
C=CCN(CC=C)C[C@@H]1CSCCS(=O)(=O)N1	.	.	.	-1
O=C(NCCN1CCCC1)c1ccc(Cl)cc1	-1	0	-1	-1
Cc1cc(C(F)(F)F)n2nc(-c3cnn(C)c3C(F)(F)F)cc2n1	6	7.7*	2	1
O=C(COC(=O)c1cccs1)Nc1cccc(S(=O)(=O)NC2=NCCCCC2)c1	-8	2	0	2
Oc1ccc(/C=N/n2c(-c3ccccc3)n[nH]c2=S)cc1Br	.	1	.	4.6*
COC(=O)[C@]12C[C@H](CC(=O)NCCc3ccccc3OC)C(=O)N(CCC3=CCCCC3)C1=C[C@H](COCc1ccccc1)O[C@@H]2C	.	.	.	1
CN(C(=O)[C@H]1O[C@@H](n2cnc(C(N)=O)n2)[C@H](O)[C@@H]1O)c1ccccc1	.	.	.	-1
Cc1cc(-n2c(C)cc(C(=O)CSc3ccc4c(c3)OCCO4)c2C)no1	-5	24*	1	1
CCN(CC)C(=O)[C@H]1C[C@@H]2[C@H](C[C@@H](c3ccccc3)[C@H]1C)N(c1ccc(F)cc1)C(=O)N2CCCOc1ccccc1	.	.	.	0
Nc1ccccc1SC(CC(=O)c1ccccc1)c1cccc([N+](=O)[O-])c1 (stereo not given)	.	8.1*	.	1
CN1OC[C@@H]2CN[C@H](c3ccc(N4CCCCC4)cc3)C[C@@H]21	.	.	.	-1
CN1CCN(C(=O)Nc2cccc(-c3ccccc3)c2)CC1	-2	-5	7	4.6*
Cc1ccc(/C=C(\NC(=O)c2ccccc2)C(=O)N2CCCCC2)cc1	1	-5	-8	-1
Cc1ccc(/C=N/n2c(C)n[nH]c2=S)o1	-2	0	-6	4.6*
COC(=O)c1cc(CC(=O)c2ccc(O)cc2O)c(C)o1	-1	-4	9	7.2*
CCc1nc(NC(=O)c2sc(C)nc2C)sc1C(=O)OC	5	-3	5	4.6*
CCCCCCCNC(=O)C1(CC2CC(c3ccc(Cl)cc3)=NO2)CCN(C(=O)C2(C)CC2)CC1 (stereo not given)	-3	8.5*	1	.
CC1(C)Cc2c(c(=S)nc(-c3ccccc3)n2CCN2CCOCC2)CO1	3	-4	-4	4.6*
SMILES	proCasp3 act	MsrA act	proCasp7 act	MsrA inhibitor
O=C(N/N=C/c1ccccc1)c1ccc(CN2C(=O)c3cccc4cccc2c34)cc1	-5	-3	-4	0
CC(=O)c1ccc(N2CCN(C(=O)C(=O)c3c(C)[nH]c4ccccc34)CC2)cc1	-2	-6	9	4.6*
CC(=O)c1ccc(N2CCN(C(=O)C3CCN(S(=O)(=O)c4cccs4)CC3)CC2)cc1	-10	-5	3	4.6*
Cc1cc(N)ncc1[N+](=O)[O-]	.	-7	.	4.6*
Cc1ccc(C(=O)Nc2scc(-c3ccccc3)c2C(=O)O)o1	5	-6	7	4.6*
COc1ccc(CNC(=O)c2cc(-c3ccco3)on2)cc1	6	22*	2	1
CN1CCN(C(=O)Nc2ccc3c(c2)N(C)C(=O)c2ccccc2S3)CC1	7	-2	1	0
